≈ marks a conversion by molar mass, not a printed value.
What was measured:
[1] = Cytotoxicity against human HEL cells assessed as alteration of cell morphology; format: cell-based
Method in brief: (§1)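 Uninfected cell cultures exposed to test compounds alongside antiviral assays; minimum cytotoxic concentration (MCC) = concentration causing a microscopically detectable alteration of cell morphology.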

[2] = Cytotoxicity against human HEL cells assessed as reduction of cell growth; format: cell-based
Method in brief: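 HEL cells; CC50 = compound concentration reducing cell growth by 50%.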

Human alphaherpesvirus 2 [3] = experiment: Antiviral activity against HSV2 G in human HEL cells assessed as reduction of virus-induced cytopathogenicity; format: functional; conditions: Human alphaherpesvirus 2, G
Method in brief: (§2)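 Confluent cell monolayers (E6SM, HEL, HeLa or Vero, per line) inoculated with 100 CCID50 virus; 1 h adsorption, residual virus removed, then incubated with compound at 400, 200, 100 … µg/ml. Cytopathicity scored once complete in untreated virus controls; MIC = concentration inhibiting virus-induced cytopathicity.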

Human alphaherpesvirus 1 [4] = experiment: Antiviral activity against thymidine kinase deficient and acyclovir resistant HSV1 KOS in human E6SM cells assessed as reduction of virus-induced cytopathogenicity; format: functional; conditions: Human alphaherpesvirus 1, KOS; method in brief: as §2
[5] = tested on: Vesicular stomatitis virus; experiment: Antiviral activity against in Vesicular stomatitis virus in human HEL cells assessed as reduction of virus-induced cytopathogenicity; format: functional; method in brief: as §2
Human alphaherpesvirus 1 [6] = experiment: Antiviral activity against thymidine kinase deficient and acyclovir resistant HSV1 KOS in human HEL cells assessed as reduction of virus-induced cytopathogenicity; format: functional; conditions: Human alphaherpesvirus 1, KOS; method in brief: as §2
Human alphaherpesvirus 2 [7] = experiment: Antiviral activity against HSV2 G in human E6SM cells assessed as reduction of virus-induced cytopathogenicity; format: functional; conditions: Human alphaherpesvirus 2, G; method in brief: as §2
Human alphaherpesvirus 1 [8] = experiment: Antiviral activity against HSV1 KOS in human E6SM cells assessed as reduction of virus-induced cytopathogenicity; format: functional; conditions: Human alphaherpesvirus 1, KOS; method in brief: as §2
Human betaherpesvirus 5 [9] = experiment: Antiviral activity against human cytomegalovirus Davis infected HEL cells assessed as reduction in virus plaque formation; format: functional, organism-based; conditions: Human betaherpesvirus 5, Davis
[10] = tested on: Vesicular stomatitis virus; experiment: Antiviral activity against in Vesicular stomatitis virus in human E6SM cells assessed as reduction of virus-induced cytopathogenicity; format: functional; method in brief: as §2
Human betaherpesvirus 5 [11] = experiment: Antiviral activity against human cytomegalovirus AD169 infected HEL cells assessed as reduction in virus plaque formation; format: functional, organism-based; conditions: Human betaherpesvirus 5, AD169, HEL
Human alphaherpesvirus 1 [12] = experiment: Antiviral activity against HSV1 KOS in human HEL cells assessed as reduction of virus-induced cytopathogenicity; format: functional; conditions: Human alphaherpesvirus 1, KOS; method in brief: as §2
[13] = Cytotoxicity against human E6SM cells; format: cell-based; conditions: E6SM cells; method in brief: as §1
Vero = experiment: Cytotoxicity against african green monkey Vero cells; format: cell-based; conditions: chlorocebus sabaeus; method in brief: as §1
[14] = tested on: Respiratory syncytial virus; experiment: Antiviral activity against respiratory syncytial virus in human HeLa cells assessed as inhibition of virus-induced cytopathogenicity; format: functional; method in brief: as §2
Sindbis virus = experiment: Antiviral activity against Sindbis virus in african green monkey Vero cells assessed as reduction of virus-induced cytopathogenicity; format: functional; method in brief: as §2
[15] = Cytotoxicity against human MT4 cells by MTT assay; format: cell-based
Method in brief: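 Mock-infected MT-4 cells (6 × 10⁵ cells/ml) with serial five-fold compound dilutions in triplicate; MTT reduction read at 540 and 690 nm after 5 days, median OD of three wells; CC50 = concentration reducing OD540 of mock-infected control by 50%.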

[16] = tested on: Vesicular stomatitis virus; experiment: Antiviral activity against vesicular stomatitis virus in human HeLa cells assessed as inhibition of virus-induced cytopathogenicity; format: functional; method in brief: as §2
Punta Toro virus = experiment: Antiviral activity against Punta Toro virus in african green monkey Vero cells assessed as reduction of virus-induced cytopathogenicity; format: functional; method in brief: as §2
Coxsackievirus B4 [17] = experiment: Antiviral activity against Coxsackie virus B4 in african green monkey Vero cells assessed as reduction of virus-induced cytopathogenicity; format: functional; conditions: Enterovirus B; method in brief: as §2
Coxsackievirus B4 [18] = experiment: Antiviral activity against Coxsackie virus B4 in human HeLa cells assessed as inhibition of virus-induced cytopathogenicity; format: functional; conditions: Enterovirus B; method in brief: as §2
Human alphaherpesvirus 3 [19] = experiment: Antiviral activity against TK- VZV 07/1 infected HEL cells assessed as reduction in virus plaque formation; format: functional, organism-based; conditions: Human alphaherpesvirus 3, 07/1, HEL
Human respirovirus 3 = experiment: Antiviral activity against Parainfluenza 3 virus in african green monkey Vero cells assessed as reduction of virus-induced cytopathogenicity; format: functional; method in brief: as §2
[20] = tested on: Mammalian orthoreovirus 1; experiment: Antiviral activity against Reo virus 1 in african green monkey Vero cells assessed as reduction of virus-induced cytopathogenicity; format: functional; method in brief: as §2
[21] = tested on: Human immunodeficiency virus 2; experiment: Antiviral activity against HIV2 ROD in human MT4 cells assessed as protection against virus-induced cytopathogenicity by MTT assay; format: functional, organism-based; design: Activity: concentration or dose not given beside the values; conditions: for IC50: Human immunodeficiency virus 2, ROD, MT4
Method in brief: (§3)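 MT-4 cells at 6 × 10⁵ cells/ml infected with HIV-1 IIIB or HIV-2 ROD at 100–300 CCID50; compounds in serial five-fold dilutions, triplicate mock- and virus-infected wells. MTT viability read at 540 and 690 nm after 5 days, median OD of three wells; EC50 = 50% protection from viral cytopathic effect.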

Human alphaherpesvirus 3 [22] = experiment: Antiviral activity against TK+ VZV OKA infected HEL cells assessed as reduction in virus plaque formation; format: functional, organism-based; conditions: Human alphaherpesvirus 3, OKA
[23] = tested on: Human immunodeficiency virus 1; experiment: Antiviral activity against HIV1 3B in human MT4 cells assessed as protection against virus-induced cytopathogenicity by MTT assay; format: functional, organism-based; design: Activity: concentration or dose not given beside the values; conditions: for IC50: Human immunodeficiency virus 1, 3B, MT4; method in brief: as §3
[24] = Cytotoxicity against human HeLa cells; format: cell-based; method in brief: as §1

| Structure (SMILES) | MCC [1] [µg/mL] | CC50 [2] [µg/mL] | MIC (Human alphaherpesvirus 2 [3]) [µg/mL] | MIC (Human alphaherpesvirus 1 [4]) [µg/mL] | MIC [5] [µg/mL] | MIC (Human alphaherpesvirus 1 [6]) [µg/mL] | MIC (Human alphaherpesvirus 2 [7]) [µg/mL] | MIC (Human alphaherpesvirus 1 [8]) [µg/mL] | EC50 (Human betaherpesvirus 5 [9]) [µg/mL] | MIC [10] [µg/mL] | EC50 (Human betaherpesvirus 5 [11]) [µg/mL] | MIC (Human alphaherpesvirus 1 [12]) [µg/mL] | MCC [13] [µg/mL] | Activity (Vero) [µg/mL] | MIC [14] [µg/mL] | MIC (Sindbis virus) [µg/mL] | MIC [16] [µg/mL] | MIC (Punta Toro virus) [µg/mL] | MIC (Coxsackievirus B4 [17]) [µg/mL] | MIC (Coxsackievirus B4 [18]) [µg/mL] | also measured |
| --- | --- | --- | --- | --- | --- | --- | --- | --- | --- | --- | --- | --- | --- | --- | --- | --- | --- | --- | --- | --- | --- |
| Nc1nc2c(ncn2COC(CO)CO)c(=O)[nH]1 [GANCICLOVIR] | > 100 | 87 (≈ 341 µM) | 0.032 (≈ 0.125 µM) | 2.4 (≈ 9.4 µM) | > 100 | 2.4 (≈ 9.4 µM) | 0.032 (≈ 0.125 µM) | 0.032 (≈ 0.125 µM) | 1.9 (≈ 7.44 µM) | > 100 | 0.64 (≈ 2.51 µM) | 0.032 (≈ 0.125 µM) | > 100 |  |  |  |  |  |  |  |  |
| C=CCNC(=S)Nc1ccc(OCc2n[nH]c(=S)n2-c2ccccc2)cc1 | > 400 | > 50 | 240 (≈ 604 µM) | 240 (≈ 604 µM) | 240 (≈ 604 µM) | 240 (≈ 604 µM) | 240 (≈ 604 µM) | 240 (≈ 604 µM) | > 100 | 240 (≈ 604 µM) | > 100 | 240 (≈ 604 µM) | > 400 | 400 | > 80 | > 80 | > 80 | > 80 | 48 (≈ 121 µM) | > 80 | CC50 [15]: 107 µg/mL (≈ 269 µM); EC50 (Human alphaherpesvirus 3 [19]): > 100 µg/mL; MIC (Human respirovirus 3): > 80 µg/mL; MIC [20]: > 80 µg/mL; Activity [21]: 0.5%; IC50 [21]: > 103 µg/mL; EC50 (Human alphaherpesvirus 3 [22]): > 100 µg/mL; Activity [23]: 1.5%; IC50 [23]: > 92.3 µg/mL; MCC [24]: 400 µg/mL |
| O=c1[nH]c(=O)n([C@H]2C[C@H](O)[C@@H](CO)O2)cc1/C=C/Br [BRIVUDINE] | > 400 |  | 80 (≈ 240 µM) | > 400 | > 400 | > 400 | 80 (≈ 240 µM) | 0.0768 (≈ 0.231 µM) |  | > 400 |  | 0.0768 (≈ 0.231 µM) | > 400 | > 400 | > 400 | > 400 | > 400 | > 400 | > 400 | > 400 | EC50 (Human alphaherpesvirus 3 [19]): 25 µg/mL (≈ 75 µM); MIC (Human respirovirus 3): > 400 µg/mL; MIC [20]: > 400 µg/mL; EC50 (Human alphaherpesvirus 3 [22]): 0.02 µg/mL (≈ 0.06 µM); MCC [24]: ≥ 400 µg/mL |
| CNC(=S)Nc1ccc(OCc2n[nH]c(=S)n2-c2ccccc2)cc1 | > 400 | > 50 | > 400 | > 400 | > 400 | > 400 | > 400 | > 400 | > 100 | > 400 | > 100 | > 400 | > 400 | 400 | > 80 | > 80 | > 80 | > 80 | > 80 | > 80 | CC50 [15]: ≥ 83.5 µg/mL; EC50 (Human alphaherpesvirus 3 [19]): > 100 µg/mL; MIC (Human respirovirus 3): > 80 µg/mL; MIC [20]: > 80 µg/mL; Activity [21]: 2%; IC50 [21]: > 113 µg/mL; EC50 (Human alphaherpesvirus 3 [22]): > 100 µg/mL; Activity [23]: 0.5%; IC50 [23]: > 83.5 µg/mL; MCC [24]: 400 µg/mL |
| C=CCNC(=S)Nc1ccc(OCc2n[nH]c(=S)n2C)cc1 | > 400 | > 50 | 240 (≈ 715 µM) | 240 (≈ 715 µM) | > 400 | 240 (≈ 715 µM) | 240 (≈ 715 µM) | > 400 | > 100 | > 400 | > 100 | > 400 | > 400 | 400 | > 80 | > 80 | > 80 | > 80 | 48 (≈ 143 µM) | > 80 | CC50 [15]: ≥ 107 µg/mL; EC50 (Human alphaherpesvirus 3 [19]): > 100 µg/mL; MIC (Human respirovirus 3): > 80 µg/mL; MIC [20]: > 80 µg/mL; Activity [21]: 3%; IC50 [21]: > 114 µg/mL; EC50 (Human alphaherpesvirus 3 [22]): > 100 µg/mL; Activity [23]: 1.5%; IC50 [23]: > 107 µg/mL; MCC [24]: 400 µg/mL |

Source: ChEMBL document CHEMBL1149790, “Synthesis of some novel thiourea derivatives obtained from 5-[(4-aminophenoxy)methyl]-4-alkyl/aryl-2,4-dihydro-3H-1,2,4-triazole-3-thiones and evaluation as antiviral/anti-HIV and anti-tuberculosis agents” (Eur J Med Chem, 2008)
